Measurements taken from PubChem BioAssay AID2539 (The Scripps Research Institute Molecular Screening Center, 2010).
Calls of active or inactive are those of the source.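 How the source made its calls: active means at least 50% inhibition of the cell reactive oxygen species light signal; inactive means the rest.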

Key:
Assay in all cases: inhibition of NOX2, NOX3, NOX4 ROS production, late-stage follow-up, selectivity assay for NOX1 inhibitor project, cell-based, HEK293 transfected, luminol chemiluminescence, powder samples (AID 2539)
[1] = biological target: NADPH oxidase 4 (Homo sapiens) (UniProt Q9NPH5); conditions: HEK293 transfected NOX2/3/4, luminol ROS chemiluminescence; NOX4; at 10 µM; stronger effect = higher value
NADPH oxidase 4 (Homo sapiens), sequence (Q9NPH5 whole entry, looked up): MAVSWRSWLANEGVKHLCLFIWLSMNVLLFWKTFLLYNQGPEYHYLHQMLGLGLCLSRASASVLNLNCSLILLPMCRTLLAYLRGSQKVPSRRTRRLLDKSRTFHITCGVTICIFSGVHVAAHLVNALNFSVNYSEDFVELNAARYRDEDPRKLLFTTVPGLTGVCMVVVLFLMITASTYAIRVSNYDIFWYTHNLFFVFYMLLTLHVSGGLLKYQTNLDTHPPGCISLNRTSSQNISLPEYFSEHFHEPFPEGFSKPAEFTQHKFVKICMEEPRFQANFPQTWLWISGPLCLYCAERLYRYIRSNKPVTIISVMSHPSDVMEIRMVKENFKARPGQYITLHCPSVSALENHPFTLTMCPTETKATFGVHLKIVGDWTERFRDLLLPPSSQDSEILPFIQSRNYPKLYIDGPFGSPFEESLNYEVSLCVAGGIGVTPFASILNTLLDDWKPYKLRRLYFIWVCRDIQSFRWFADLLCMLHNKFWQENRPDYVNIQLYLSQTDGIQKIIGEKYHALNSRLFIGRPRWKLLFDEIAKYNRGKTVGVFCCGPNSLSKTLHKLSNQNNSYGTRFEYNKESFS
How it was run: (§1)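 Material: transfected HEK/293 cells expressing NOX2, NOX3 or NOX4 / Reagent: luminol with horseradish peroxidase as ROS probe / Doses: single compound dose of 10 µM / Times: compounds added 16 h post-transfection, 2 h before probe / Measured by: luminol/HRP chemiluminescence reporting cellular ROS / Replicates: each compound tested in triplicate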

[2] = biological target: NADPH oxidase 2 (Homo sapiens) (UniProt P04839); conditions: HEK293 transfected NOX2/3/4, luminol ROS chemiluminescence; NOX2; at 10 µM; stronger effect = higher value
NADPH oxidase 2 (Homo sapiens), sequence (P04839 whole entry, looked up): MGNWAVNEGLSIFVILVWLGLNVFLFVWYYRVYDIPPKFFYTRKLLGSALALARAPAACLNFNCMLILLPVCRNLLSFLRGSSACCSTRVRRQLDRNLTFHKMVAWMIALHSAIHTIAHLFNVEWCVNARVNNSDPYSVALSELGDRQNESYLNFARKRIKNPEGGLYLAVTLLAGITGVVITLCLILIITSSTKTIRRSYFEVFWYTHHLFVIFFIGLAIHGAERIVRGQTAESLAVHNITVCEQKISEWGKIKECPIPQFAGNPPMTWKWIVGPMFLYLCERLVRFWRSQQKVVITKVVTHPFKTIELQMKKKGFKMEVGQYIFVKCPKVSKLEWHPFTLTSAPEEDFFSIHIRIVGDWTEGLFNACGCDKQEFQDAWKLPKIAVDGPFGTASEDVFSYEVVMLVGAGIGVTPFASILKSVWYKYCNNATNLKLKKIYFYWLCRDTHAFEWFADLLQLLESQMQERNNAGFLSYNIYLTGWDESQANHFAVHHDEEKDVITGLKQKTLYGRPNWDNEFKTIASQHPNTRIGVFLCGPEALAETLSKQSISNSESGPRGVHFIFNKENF
How it was run: as §1

[3] = biological target: NADPH oxidase 3 (Homo sapiens) (UniProt Q9HBY0); conditions: HEK293 transfected NOX2/3/4, luminol ROS chemiluminescence; NOX3; at 10 µM; stronger effect = higher value
NADPH oxidase 3 (Homo sapiens), sequence (Q9HBY0 whole entry, looked up): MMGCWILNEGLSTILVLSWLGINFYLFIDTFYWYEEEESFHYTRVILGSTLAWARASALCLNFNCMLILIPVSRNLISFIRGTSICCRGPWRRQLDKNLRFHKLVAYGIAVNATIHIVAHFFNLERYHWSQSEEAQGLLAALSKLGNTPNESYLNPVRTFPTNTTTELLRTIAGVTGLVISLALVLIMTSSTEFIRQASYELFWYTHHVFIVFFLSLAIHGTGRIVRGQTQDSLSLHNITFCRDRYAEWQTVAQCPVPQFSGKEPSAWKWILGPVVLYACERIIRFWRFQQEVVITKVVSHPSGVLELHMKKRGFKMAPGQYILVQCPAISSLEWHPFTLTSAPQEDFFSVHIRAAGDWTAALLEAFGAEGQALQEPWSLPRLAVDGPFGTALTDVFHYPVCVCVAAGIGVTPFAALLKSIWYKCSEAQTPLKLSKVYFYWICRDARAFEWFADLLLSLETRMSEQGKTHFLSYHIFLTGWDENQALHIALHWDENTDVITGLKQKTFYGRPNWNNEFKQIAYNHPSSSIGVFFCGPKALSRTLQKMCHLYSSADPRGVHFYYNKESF
How it was run: as §1

In the case of `FC(F)(F)c1ccc2c(c1)Nc1ccccc1S2`, the inhibition [1] is reported as 10% (inactive), the inhibition [2] is reported as 20% (inactive) and the inhibition [3] is reported as 10% (inactive).

With `CN(C)c1ccc(NC(=O)Nc2ccc(OCc3ccccc3)cc2)cc1` the inhibition [1] was 52%, the inhibition [2] was 32% (inactive) and the inhibition [3] was 52%.

In the case of `COc1cc(-c2nc(-c3ccccc3)c(-c3ccccc3)[nH]2)ccc1O`, the inhibition [1] is reported as 61%, the inhibition [2] is reported as -7% (inactive) and the inhibition [3] is reported as 61%.

In the case of `Cc1cc(Cl)ccc1NC(=S)NNC(=S)Nc1ccc(F)cc1`, the inhibition [1] is reported as 25% (inactive), the inhibition [2] is reported as 6% (inactive) and the inhibition [3] is reported as 25% (inactive).

In the case of `CN(C)c1ccc(/C=N/Nc2c(Cl)cncc2Cl)cc1`, the inhibition [1] is reported as 3% (inactive), the inhibition [2] is reported as 19% (inactive) and the inhibition [3] is reported as 3% (inactive).

`O=C(Oc1ccccc1N1CCCCC1)c1sc2ccccc2c1Cl` was tested, and the inhibition [1] was 3% (inactive), the inhibition [2] was -3% (inactive) and the inhibition [3] was 3% (inactive).

`c1ccc2c(c1)Nc1nc3ccccc3nc1N2` was tested, and the inhibition [1] was -24% (inactive), the inhibition [2] was 2% (inactive) and the inhibition [3] was -24% (inactive).
